# Bioassay records from PubChem BioAssay.
# An excerpt weighted towards active compounds, which were near 5.9% of everything screened.
# T cruzi growth: blocks T. cruzi growth in NIH3T3 culture; T. cruzi beta-gal in NIH3T3, GalScreen luminescence, 90 h; 77,000 tested, 5.9% active; inhibition, % at 8.34 µM;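 active means mean inhibition above about 93%, with at least 55% of replicates each passing it, limit read from the data, passing the limit was not always enough; inconclusive means only one of those two conditions holds; inactive means neither condition holds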
# GASC1 inh: KDM4C (human) demethylase inhibition. GST-KDM4C 2-372, H3K9me3 peptide, LANCE TR-FRET. 96,000 tested, 0.15% active. Q9H3R0. inhibition, % at 12.5 µM;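 active means mean replicate inhibition above about 25%, with at least 55% of replicates also reaching it, limit read from the data, passing the limit was not always enough; inconclusive means only one of those two conditions met; inactive means neither condition met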
#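 System: N-terminal GST-fused human GASC-1 (KDM4C) fragment, residues 2-372 / Amount: 10 nM GST-KDM4C in enzyme reaction / Also added: H3K9me3 peptide with Fe(II)/2OG / Times: 30 min demethylation and 1 h detection at room temperature / Signal: LANCE TR-FRET / Read-out basis: Fall in 671/618 emission ratio as inhibition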
# Pf Dd2 inh: P. falciparum Dd2 growth inhibition | SYBR Green, 72 h; hits give low values | activity change, % at 10 µM | 94,000 tested, 2.3% active | AID 1159554; in the data active means activity change below about -80%; inconclusive means no clear call, values can overlap the other calls
# IDH1 mut inh: IDH1 R132H (human) inhibition; O75874; IDH1 R132H reductase, diaphorase/resazurin fluorescence, 60 min; inhibition, % at 10 µM; 70,000 tested, 0.18% active; AID 624101; in the data active means inhibition above about 34%; inconclusive means no clear call, values can overlap the other calls; inactive means below about 11%;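 further: 0% = DMSO and 100% = no enzyme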
# Target sequence (O75874 whole entry R132H): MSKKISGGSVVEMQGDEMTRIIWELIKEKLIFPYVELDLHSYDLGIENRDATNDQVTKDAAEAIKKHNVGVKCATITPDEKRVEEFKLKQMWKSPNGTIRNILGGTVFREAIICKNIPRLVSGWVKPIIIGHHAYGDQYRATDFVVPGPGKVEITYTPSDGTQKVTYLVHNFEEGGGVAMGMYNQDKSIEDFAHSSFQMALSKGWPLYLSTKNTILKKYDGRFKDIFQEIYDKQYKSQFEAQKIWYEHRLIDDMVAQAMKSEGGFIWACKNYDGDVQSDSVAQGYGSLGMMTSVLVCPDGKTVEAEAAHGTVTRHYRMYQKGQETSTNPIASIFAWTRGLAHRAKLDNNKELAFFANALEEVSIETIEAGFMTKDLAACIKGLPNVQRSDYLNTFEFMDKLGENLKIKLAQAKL
# * marks the source's active call; other numbers are inactive results; ? = inconclusive; nt = not tested or not shown.
SMILES,T cruzi growth,GASC1 inh,Pf Dd2 inh,IDH1 mut inh
CCCNC(=O)c1cc2c(c(-c3cccc(-c4cc5ccccc5o4)c3)n1)[C@H](CCO)N(C(=O)NC(C)C)C2,nt,-21,-93*,nt
CC1CCc2c(sc3ncnc(NCCc4nc5ccccc5[nH]4)c23)C1 (configuration not stated),nt,nt,nt,1
COc1cc([C@H]2OC[C@H]3[C@@H]2CO[C@@H]3c2ccc3c(c2)OCO3)cc(OC)c1OC,nt,nt,nt,4
N#C[C@@H]1[C@H](c2ccc(C#Cc3ccccc3F)cc2)[C@H](CO)N1C(=O)C1CCCC1,nt,5,-88*,nt
C[C@@H]1CCCCO[C@@H](CN(C)CC2CCCCC2)[C@@H](C)CN([C@@H](C)CO)C(=O)c2cc(NC(=O)Nc3cccc4ccccc34)ccc2O1,121,-3,-82*,nt
Cc1c(Cl)cccc1NC(=O)CN(c1ccc(I)cc1)S(C)(=O)=O,nt,nt,nt,1
Cc1nnc(Sc2ccc(/C=N/NC(=O)CCCCCCC(=O)NO)o2)n1C,nt,nt,nt,0
C[C@@H]1CN([C@@H](C)CO)C(=O)c2cc(NC(=O)CCC(F)(F)F)ccc2O[C@@H](C)CCCCO[C@H]1CN(C)Cc1ccc(Cl)c(Cl)c1,64,2,-80,2
COc1ccc(C#Cc2ccc3c(c2)[C@H]2[C@H](CCN2Cc2ccncc2)[C@H](CO)N3)cc1,nt,-1,-94*,nt
COc1cccc(C2C(C(=O)c3ccco3)C(=O)C(=O)N2CCN(C)C)c1OC (configuration not stated),nt,nt,nt,0
CC(C(=O)Nc1ccc(Oc2ccccc2)cc1)N(c1ccc(Cl)cc1)S(C)(=O)=O (configuration not stated),nt,nt,nt,0
C[C@@H]1CCCCO[C@H](CN(C)Cc2ccc(Cl)c(Cl)c2)[C@@H](C)CN([C@H](C)CO)C(=O)c2cc(NC(=O)CCCCCC(=O)Nc3ccccc3N)ccc2O1,nt,-1,-90*,0
Cc1sc(NC(=O)COc2ccc(-c3ccccc3)cc2)c(C(N)=O)c1C,nt,nt,nt,0
C[C@H](CO)N1C[C@H](C)[C@@H](CN(C)C(=O)Nc2ccccc2)OCc2ccccc2-c2c(n(C)c3ccccc23)C1=O,72,1,-69,nt
COc1ccc(S(=O)(=O)N(C)C[C@H]2OCCCC[C@H](C)Oc3ccc(NC(=O)Nc4ccc(F)cc4)cc3C(=O)N([C@H](C)CO)C[C@H]2C)cc1,44,-2,-81*,0
C[C@@H]1CN([C@H](C)CO)C(=O)c2cc(NC(=O)Nc3ccc(F)cc3)ccc2O[C@@H](C)CCCCO[C@@H]1CN(C)S(=O)(=O)c1cccs1,-47,-1,-84*,nt
O=C(O)C[C@@H]1C[C@@H]2c3cc(NC(=O)CC4CC4)ccc3O[C@@H]2[C@@H](CO)O1,-6,38*,-2,60*
CCCN(C)C[C@H]1OCCCC[C@@H](C)Oc2ccc(NS(=O)(=O)c3c(C)noc3C)cc2C(=O)N([C@@H](C)CO)C[C@H]1C,nt,-1,-85*,0
CC(C)(c1ccc(NS(=O)(=O)C(F)(F)F)cc1)c1ccc(C(C)(C)c2cccc(NS(=O)(=O)C(F)(F)F)c2)cc1,nt,nt,nt,14
Cc1ccc(S(=O)(=O)N(C)C[C@H]2OCCCC[C@H](C)Oc3ccc(NC(=O)c4ccccc4)cc3C(=O)N([C@@H](C)CO)C[C@H]2C)cc1,-40,0,-86*,nt
CC(=O)OCC1=CCCC2[C@@]1(C)CC[C@@H](C)[C@]2(C)CCC(C)CC(=O)O (some centres not stated),nt,nt,nt,0
Cc1noc(C)c1S(=O)(=O)N(C)C[C@@H]1OCCCC[C@H](C)Oc2ccc(NC(=O)c3ccccc3)cc2C(=O)N([C@@H](C)CO)C[C@H]1C,11,-1,-88*,nt
C[C@@H]1CN([C@@H](C)CO)C(=O)Cc2cc(NC(=O)Nc3ccc(F)cc3)ccc2O[C@H]1CN(C)Cc1ccncc1,68,1,8,34*
CN(C)CC(=O)N1CC[C@H]2[C@@H]1c1cc(-c3ccccc3F)ccc1N(C)[C@H]2CO,23,2,22,nt
O=C(C1CCOCC1)N1C[C@@H]2[C@H](c3ccccc31)[C@H](CO)N2C(=O)Cc1ccccc1,8,-3,19,nt
Cc1ccc2ccc(C(Nc3ccccn3)c3cccc([N+](=O)[O-])c3)c(O)c2n1 (configuration not stated),nt,nt,nt,0
C[C@H](CO)N1C[C@H](C)[C@@H](CN(C)C(=O)c2ccccn2)Oc2ncc(Br)cc2C1=O,nt,26*,15,8
COc1ccc([N+](=O)[O-])cc1NC(=O)CN(c1cc(C(F)(F)F)ccc1Cl)S(C)(=O)=O,nt,nt,nt,1
